In data set [1] the test system is Trypanosoma brucei rhodesiense. In words: Antitrypanosomal activity against Trypanosoma brucei rhodesiense STIB900 after 72 hrs by Alamar blue assay. Format: functional, organism-based. As to conditions: STIB900, 72 h. (Alamar Blue is a resazurin reagent that responds to reducing activity.)
Another data set relates to Plasmodium falciparum. Nature of the data set: Antiplasmodial activity against chloroquine-resistant Plasmodium falciparum K1. Format: functional, organism-based. In a few lines: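 Chloroquine-resistant K1 strain tested in vitro. IC50 is the average of duplicate determinations.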
The subject of data set [2] is Trypanosoma brucei rhodesiense. In words: Antitrypanosomal activity against Trypanosoma brucei rhodesiense STIB900 infected in NMRI mouse assessed as cured animal at 25 mg/kg, po administered for 4 days. Format: functional, organism-based. Set-up: dose 25 mg/kg. In a few lines: (§1)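 Acute model in female NMRI mice infected with T. b. rhodesiense STIB900. Single daily doses given for four days, intraperitoneally or orally. Mice surviving 60 days post-infection without parasitaemia relapse counted as cured; result reported as cured/infected out of 4 mice per group, with mean survival in days.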

The next data set relates to Leishmania donovani. Nature of the data set: Antileishmanial activity against amastigotes of Leishmania donovani MHOM/SD/62/IS-CL2D. Format: functional, organism-based. In a few lines: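 Axenic amastigotes of L. donovani MHOM/SD/62/IS-CL2D; IC50 taken as the average of at least two determinations.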
A short description of data set [3]: Selectivity index, ratio of IC50 for rat L6 cells to IC50 for amastigotes of Leishmania donovani. Format: toxicity, cell-based. Particulars: read-out: Ratio IC50. In a few lines: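 SI = IC50 in rat L6 myoblasts / IC50 against L. donovani MHOM/SD/62/IS-CL2D axenic amastigotes. The amastigote IC50 is the average of at least two determinations; the L6 IC50 is the average of duplicates.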

Data set [4] is described as follows: Selectivity index, ratio of IC50 for rat L6 cells to IC50 for chloroquine-resistant Plasmodium falciparum K1. Format: toxicity, cell-based. Particulars: read-out: Ratio IC50. In a few lines:
(§2)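 SI = IC50 in rat L6 myoblasts / IC50 against the parasite (T. b. rhodesiense STIB900 or P. falciparum K1). Each IC50 is the average of duplicate determinations.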

Data set [5] in a line: Selectivity index, ratio of IC50 for rat L6 cells to IC50 for Trypanosoma brucei rhodesiense STIB900. Format: toxicity, cell-based. Particulars: read-out: Ratio IC50. Summed up: as §2
The subject of data set [6] is Trypanosoma brucei rhodesiense. Nature of the data set: Antitrypanosomal activity against Trypanosoma brucei rhodesiense STIB900 infected in NMRI mouse assessed as mean survival days at 25 mg/kg, po administered for 4 days. Format: functional. Summed up: (§3)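 Female NMRI mice, acute infection model with T. b. rhodesiense STIB900. Compound given as a single daily dose for four days, intraperitoneally or orally. Cure means survival to 60 days post-infection without parasitaemia relapse. Mean survival recorded in days.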

The next data set concerns L6. In words: Cytotoxicity against rat L6 cells after 72 hrs by Alamar blue assay. Format: cell-based. Particulars: L6, 72 h. Summed up:
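Rat L6 myoblast cells; cytotoxic IC50 taken as the average of duplicate determinations.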

The test system of data set [7] is Trypanosoma brucei rhodesiense. Nature of the data set: Antitrypanosomal activity against Trypanosoma brucei rhodesiense STIB900 infected in NMRI mouse assessed as mean survival days at 5 mg/kg, ip administered for 4 days. Format: functional. Particulars: route intraperitoneal. Summed up:
as §3

In data set [8] the test system is Trypanosoma brucei rhodesiense. Nature of the data set: Antitrypanosomal activity against Trypanosoma brucei rhodesiense STIB900 infected in NMRI mouse assessed as cured animal at 5 mg/kg, ip administered for 4 days. Format: functional, organism-based. Set-up: dose 5 mg/kg. In a few lines:
as §1

Calls of active or inactive are those of the source. No cut-off for these calls is given here. Some results are limits rather than exact numbers.

In general, IC50 refers to the concentration at which inhibition is half-maximal. High values mean weaker potency in that assay, low ones greater potency in that assay.

For `CO/N=C(\N)c1cccc(COc2ccc(/C(N)=N/OC)cc2I)c1.Cl.Cl`, the IC50 in [1] is 34.7 µM; in the data set on Plasmodium falciparum, 6.3 µM; with Leishmania donovani, > 100 µM; in the data set on L6 it was 81 µM. Also, in data set [2], the result was inactive. Further, the values for the selectivity ratio in [3], in data set [4] and in data set [5] were < 1, 13 and 2, respectively. Also, the MSD in [6] came out at 22.25 days.
Turning to `COc1cc(C(=N)N)cc(OC)c1OCc1ccc(C(=N)N)cc1.Cl.Cl`, the MSD in data set [7] stood at 15 days. Moreover, the result in [8] was inactive. Moreover, the IC50 is 0.11 µM in data set [1], 0.177 µM with Plasmodium falciparum, > 100 µM with Leishmania donovani and 209 µM in the data set on L6. The selectivity ratio was < 2 in [3], 1180 in [4] and 1910 in data set [5].
Turning to `COc1cc(/C(N)=N/O)cc(I)c1OCc1cccc(/C(N)=N/O)c1.Cl.Cl`, the IC50 in [1] is 38.7 µM; with Plasmodium falciparum, > 9.45 µM; in the data set on Leishmania donovani, > 94.5 µM; in the data set with L6, 32.1 µM. In data set [2], the result was inactive. The values for the selectivity ratio in data set [3], in data set [4] and in data set [5] were < 1, < 3 and < 1, respectively. In addition, the MSD in [6] worked out at 20.5 days.
For `N=C(N)c1ccc(COc2c(Br)cc(C(=N)N)cc2Br)cc1`, the MSD in [7] was 30 days. Besides, the result in [8] was inactive. Further, the IC50 in data set [1] amounted to 0.017 µM; in the data set on Plasmodium falciparum it was 0.025 µM; with Leishmania donovani, 4.09 µM; in the data set on L6 it was 21.5 µM. Also, the selectivity ratio was 5 in data set [3], 849 in data set [4] and 1260 in data set [5].
For `CO/N=C(\N)c1cccc(COc2c(OC)cc(/C(N)=N/OC)cc2OC)c1.Cl.Cl`, the concentration for half-maximal inhibition (IC50) in [1] is 109 µM; with Plasmodium falciparum, > 10.4 µM; in the data set with Leishmania donovani, > 100 µM; in the data set on L6, > 188 µM. Besides, the result in data set [2] was inactive. For the same compound, the selectivity ratio in data set [3] is < 2; in data set [5] it was > 1. The MSD in data set [6] was found to be 15 days.
`COc1cc(/C(N)=N/O)cc(Br)c1OCc1cccc(/C(N)=N/O)c1.Cl.Cl`: the IC50 in [1] was 87.9 µM; with Plasmodium falciparum, > 10.4 µM; in the data set with Leishmania donovani, > 100 µM; with L6, 28.9 µM. Further, the outcome in data set [2] was inactive. Further, the selectivity ratio was < 1 in data set [3], < 3 in data set [4] and < 1 in data set [5]. Moreover, the MSD in data set [6] came out at 31.75 days.
As to `CO/N=C(\N)c1cccc(COc2ccc(/C(N)=N/OC)cc2Cl)c1.Cl.Cl.Cl`, the 50% inhibitory concentration (IC50) in data set [1] is 26.1 µM; with Plasmodium falciparum, > 10.2 µM; in the data set on Leishmania donovani it was > 100 µM; in the data set on L6, 89.6 µM. Also, in [2], the result was inactive. Also, the selectivity ratio in data set [3] was < 1; in data set [4], < 9; in data set [5], 3. For the same compound, the MSD in data set [6] was 29.25 days.
For the compound `COc1cc(/C(N)=N/O)cc(OC)c1OCc1ccc(/C(N)=N/O)cc1.Cl.Cl`, the IC50 stood at 161 µM in data set [1], 11.1 µM in the data set with Plasmodium falciparum, 34.1 µM in the data set with Leishmania donovani and 56.8 µM with L6. Besides, the outcome in data set [2] was inactive. Besides, the values for the selectivity ratio in [3], in data set [4] and in data set [5] were 1.67, 5.11 and < 1, respectively. For the same compound, the MSD in [6] was 14.5 days.
For the compound `CO/N=C(\N)c1cccc(COc2c(I)cc(/C(N)=N/OC)cc2I)c1.Cl.Cl`, the IC50 in data set [1] was 26.3 µM; in the data set on Plasmodium falciparum, > 7.1 µM; in the data set on Leishmania donovani, 44.2 µM; with L6, 27.5 µM. Moreover, in [2], the result was inactive. The results for the selectivity ratio in data set [3], in data set [4] and in data set [5] were < 1, < 4 and 1, respectively. For the same compound, the MSD in data set [6] came to 19.75 days.
Take `CO/N=C(\N)c1ccc(COc2c(OC)cc(/C(N)=N/OC)cc2OC)cc1.Cl.Cl`: the half-maximal inhibitory concentration (IC50) is 129 µM in data set [1], > 10.6 µM in the data set on Plasmodium falciparum, 100 µM with Leishmania donovani and > 190 µM in the data set with L6. In addition, the result in data set [2] was inactive. In addition, the selectivity ratio was > 2 in data set [3] and > 1 in data set [5]. Further, the MSD in data set [6] turned out to be 11.75 days.
In the case of `Cl.Cl.N/C(=N\O)c1cccc(COc2c(I)cc(/C(N)=N/O)cc2I)c1`, the half-inhibitory concentration (IC50) in [1] amounted to 13.6 µM; in the data set on Plasmodium falciparum, 7.38 µM; with Leishmania donovani it was 6.63 µM; in the data set with L6, 15.8 µM. The outcome in data set [2] was inactive. For the same compound, the selectivity ratio worked out at 2 in data set [3], 2.14 in data set [4] and 1 in data set [5]. Moreover, in [6], the MSD was 5.75 days.
Take `Cl.Cl.N/C(=N\O)c1cccc(COc2ccc(/C(N)=N/O)cc2I)c1`: the 50% inhibitory concentration (IC50) in data set [1] is 50.2 µM; in the data set on Plasmodium falciparum it was 7.31 µM; in the data set with Leishmania donovani, > 50 µM; in the data set with L6, 4.73 µM. In addition, the outcome in data set [2] was inactive. The selectivity ratio in data set [3], in data set [4] and in data set [5] was < 1 throughout. Also, the MSD in [6] was determined as 20 days.
For `CO/N=C(\N)c1cccc(COc2c(Cl)cc(/C(N)=N/OC)cc2Cl)c1.Cl.Cl.Cl.Cl`, the concentration for half-maximal inhibition (IC50) in data set [1] was 60.1 µM; in the data set on Plasmodium falciparum, 5.91 µM; with Leishmania donovani, > 50 µM; with L6, 108 µM. The result in [2] was inactive. The selectivity ratio in data set [3] is < 2; in data set [4] it was 18; in data set [5], 2. Also, the MSD in data set [6] amounted to 21.75 days.
Consider `Cl.Cl.N/C(=N\O)c1ccc(COc2ccc(/C(N)=N/O)cc2I)cc1`, for which the concentration for half-maximal inhibition (IC50) is 25.8 µM in data set [1], 5.29 µM with Plasmodium falciparum, > 100 µM in the data set on Leishmania donovani and 18.1 µM with L6. For the same compound, the outcome in [2] was inactive. The selectivity ratio is < 1 in data set [3], 3 in data set [4] and < 1 in data set [5]. The MSD in data set [6] amounted to 29.75 days.
For `CO/N=C(\N)c1cccc(COc2c(Br)cc(/C(N)=N/OC)cc2Br)c1.Cl.Cl`, the half-maximal inhibitory concentration (IC50) in [1] was 69.7 µM; in the data set with Plasmodium falciparum, 6.79 µM; in the data set on Leishmania donovani it was > 50 µM; in the data set on L6, 54.7 µM. The outcome in [2] was inactive. Besides, the selectivity ratio in [3] is < 1; in [4], 8; in data set [5] it was < 1. Besides, the MSD in data set [6] was >31.5 days.
On to `Cl.Cl.N/C(=N\O)c1ccc(COc2ccc(/C(N)=N/O)cc2Br)cc1`, for which the IC50 is 24 µM in data set [1], > 11.1 µM in the data set with Plasmodium falciparum, > 100 µM in the data set on Leishmania donovani and 6.6 µM in the data set on L6. Further, in data set [2], the result was inactive. In addition, the selectivity ratio in data set [3], in data set [4] and in data set [5] was < 1 each time. Moreover, the MSD in data set [6] stood at 28.75 days.
Take `COc1cc(/C(N)=N/O)cc(OC)c1OCc1cccc(/C(N)=N/O)c1.Cl.Cl`: the IC50 in data set [1] was 157 µM; with Plasmodium falciparum, > 11.5 µM; with Leishmania donovani, > 100 µM; with L6, 70.7 µM. Further, in [2], the outcome was inactive. Further, the selectivity ratio in data set [3] was < 1; in data set [4] it was < 6; in [5], < 1. Moreover, in data set [6], the MSD was 16.5 days.
Turning to `CO/N=C(\N)c1cccc(COc2ccc(/C(N)=N/OC)cc2Br)c1.Cl.Cl`, the IC50 in data set [1] is 79.1 µM; in the data set with Plasmodium falciparum, > 9.96 µM; with Leishmania donovani it was 5.66 µM; with L6 it was 99.4 µM. The outcome in data set [2] was Active. In addition, the selectivity ratio in data set [3] is 17; in data set [4], < 10; in [5] it was 1. Further, the MSD in data set [6] was >60 days.
Turning to `Cl.Cl.N/C(=N\O)c1cccc(COc2ccc(/C(N)=N/O)cc2Br)c1`, the IC50 was 14.7 µM in data set [1], 5.8 µM with Plasmodium falciparum, > 100 µM in the data set with Leishmania donovani and 4.39 µM with L6. Besides, in data set [2], the result was inactive. Moreover, the selectivity ratio in [3], in data set [4] and in data set [5] was < 1 throughout. Besides, in data set [6], the MSD was 12.75 days.

(Values after ChEMBL document CHEMBL2417357, “Synthesis and antiprotozoal activities of benzyl phenyl ether diamidine derivatives” (Eur J Med Chem, 2013).)
